From ChEMBL document CHEMBL1155278, “3,4-Diaryl-isoxazoles and -imidazoles as potent dual inhibitors of p38alpha mitogen activated protein kinase and casein kinase 1delta” (J Med Chem, 2009)

Tests used:
[1] = molecular target: MAP/microtubule affinity-regulating kinase 3 (Homo sapiens) (UniProt P27448); test: Inhibition of MARK3 assessed as residual activity at 0.1 uM by Cherenkov counting relative to control in presence of 5 uM ATP
Outline: (§1)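 Single-concentration selectivity screen at 0.1 μM against a panel of 76 protein kinases. Each kinase was run at an ATP level approximating its Km for ATP. Output is mean residual activity as % of the control assay without compound, n = 3 ± SD.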

[2] = molecular target: Cyclin-dependent kinase 2/cyclin A (Homo sapiens) (UniProt P24941+P20248+P78396); test: Inhibition of CDK2/cyclin A assessed as residual activity at 0.1 uM by Cherenkov counting relative to control in presence of 20 uM ATP; type: protein-complex assay
Outline: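 Single-concentration screen at 0.1 µM across a panel of 76 protein kinases. Each kinase was run at an ATP concentration approximating its ATP Km. Results are % mean residual activity versus control assays without compound (n = 3 ± SD).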

[3] = molecular target: Tyrosine-protein kinase Yes (Homo sapiens) (UniProt P07947); test: Inhibition of YES1 at 0.1 uM by Cherenkov counting in presence of 20 uM ATP
Outline: (§2)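 Single-concentration screen at 0.1 μM in a 76-kinase panel. ATP for each kinase was set near its Km for ATP. Residual activity is given as a percentage of control assays without compound, mean of n = 3 ± SD.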

[4] = molecular target: Tyrosine-protein kinase Lck (Homo sapiens) (UniProt P06239); test: Inhibition of Lck assessed as residual activity at 0.1 uM by Cherenkov counting relative to control in presence of 50 uM ATP; outline: as §1
[5] = molecular target: Mitogen-activated protein kinase 9 (Homo sapiens) (UniProt P45984); test: Inhibition of JNK2 at 0.1 uM by Cherenkov counting in presence of 20 uM ATP; outline: as §1
[6] = molecular target: T1, Serine/threonine-protein kinase D1 (Homo sapiens) (UniProt Q15139); test: Inhibition of PKD1 assessed as residual activity at 0.1 uM by Cherenkov counting relative to control in presence of 50 uM ATP; outline: as §2
T1 sequence (whole entry): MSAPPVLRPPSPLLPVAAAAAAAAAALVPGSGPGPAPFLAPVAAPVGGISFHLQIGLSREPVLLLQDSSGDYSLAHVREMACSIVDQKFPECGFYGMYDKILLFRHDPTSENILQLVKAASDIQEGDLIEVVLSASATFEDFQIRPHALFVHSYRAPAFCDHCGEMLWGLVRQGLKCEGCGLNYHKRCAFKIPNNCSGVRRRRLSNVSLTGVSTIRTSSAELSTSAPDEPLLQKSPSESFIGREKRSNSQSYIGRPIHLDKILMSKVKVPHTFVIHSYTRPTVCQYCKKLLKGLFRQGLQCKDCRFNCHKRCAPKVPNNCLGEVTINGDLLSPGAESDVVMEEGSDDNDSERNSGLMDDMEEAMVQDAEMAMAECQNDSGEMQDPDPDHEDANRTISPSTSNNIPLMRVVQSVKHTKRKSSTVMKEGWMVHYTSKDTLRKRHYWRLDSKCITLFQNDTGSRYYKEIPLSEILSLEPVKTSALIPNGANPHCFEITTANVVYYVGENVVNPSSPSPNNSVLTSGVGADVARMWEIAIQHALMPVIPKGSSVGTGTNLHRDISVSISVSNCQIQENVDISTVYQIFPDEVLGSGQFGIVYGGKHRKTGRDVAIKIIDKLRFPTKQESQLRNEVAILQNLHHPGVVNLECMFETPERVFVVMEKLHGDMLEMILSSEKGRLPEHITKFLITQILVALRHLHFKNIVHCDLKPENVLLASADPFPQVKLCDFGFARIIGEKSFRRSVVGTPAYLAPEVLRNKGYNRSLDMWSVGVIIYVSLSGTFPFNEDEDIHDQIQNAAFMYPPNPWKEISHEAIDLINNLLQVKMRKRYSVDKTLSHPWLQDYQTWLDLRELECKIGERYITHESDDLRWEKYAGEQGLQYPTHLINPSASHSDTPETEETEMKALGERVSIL

[7] = molecular target: Serine/threonine-protein kinase 26 (Homo sapiens) (UniProt Q9P289); test: Inhibition of MST4 assessed as residual activity at 0.1 uM by Cherenkov counting relative to control in presence of 20 uM ATP; outline: as §1
[8] = molecular target: T2, Inhibitor of nuclear factor kappa-B kinase subunit beta (Homo sapiens) (UniProt O14920); test: Inhibition of IKK-beta assessed as residual activity at 10 uM by Cherenkov counting relative to control in presence of 5 uM ATP
T2 sequence (whole entry): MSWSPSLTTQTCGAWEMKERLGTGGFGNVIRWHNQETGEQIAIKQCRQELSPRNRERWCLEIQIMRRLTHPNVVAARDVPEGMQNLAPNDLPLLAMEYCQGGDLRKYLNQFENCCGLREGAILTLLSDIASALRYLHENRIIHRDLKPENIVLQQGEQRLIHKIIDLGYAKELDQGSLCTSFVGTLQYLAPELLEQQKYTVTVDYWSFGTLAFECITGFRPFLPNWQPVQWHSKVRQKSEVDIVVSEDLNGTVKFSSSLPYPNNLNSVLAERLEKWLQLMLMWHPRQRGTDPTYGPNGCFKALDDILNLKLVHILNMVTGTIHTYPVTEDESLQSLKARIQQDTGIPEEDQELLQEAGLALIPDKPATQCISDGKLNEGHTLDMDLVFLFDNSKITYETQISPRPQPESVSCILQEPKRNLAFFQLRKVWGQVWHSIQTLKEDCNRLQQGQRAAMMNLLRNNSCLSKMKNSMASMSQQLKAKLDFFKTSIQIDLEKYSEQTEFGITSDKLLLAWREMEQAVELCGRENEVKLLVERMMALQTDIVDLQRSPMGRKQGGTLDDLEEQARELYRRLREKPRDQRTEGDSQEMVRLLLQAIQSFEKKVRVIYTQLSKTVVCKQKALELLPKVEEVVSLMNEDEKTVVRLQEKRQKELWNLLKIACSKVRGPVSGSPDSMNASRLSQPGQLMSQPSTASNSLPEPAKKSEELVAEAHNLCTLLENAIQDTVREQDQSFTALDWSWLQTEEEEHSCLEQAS
Outline: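 Single-point profiling at 10 µM in a panel of 78 protein kinases. Kinase activity is expressed as a percentage relative to control assays without compound.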

[9] = molecular target: Tyrosine-protein kinase SYK (Homo sapiens) (UniProt P43405); test: Inhibition of SYK assessed as residual activity at 10 uM by Cherenkov counting relative to control in presence of 20 uM ATP
Outline: (§3)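 Single-concentration profiling at 10 μM in a 78-kinase panel. Kinase activity is expressed as a percentage of control assays run without compound.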

[10] = molecular target: RAC-beta serine/threonine-protein kinase (Homo sapiens) (UniProt P31751); test: Inhibition of PKBbeta assessed as residual activity at 10 uM by Cherenkov counting relative to control in presence of 50 uM ATP; outline: as §3
Sequence of RAC-beta serine/threonine-protein kinase (Homo sapiens) (P31751 whole entry): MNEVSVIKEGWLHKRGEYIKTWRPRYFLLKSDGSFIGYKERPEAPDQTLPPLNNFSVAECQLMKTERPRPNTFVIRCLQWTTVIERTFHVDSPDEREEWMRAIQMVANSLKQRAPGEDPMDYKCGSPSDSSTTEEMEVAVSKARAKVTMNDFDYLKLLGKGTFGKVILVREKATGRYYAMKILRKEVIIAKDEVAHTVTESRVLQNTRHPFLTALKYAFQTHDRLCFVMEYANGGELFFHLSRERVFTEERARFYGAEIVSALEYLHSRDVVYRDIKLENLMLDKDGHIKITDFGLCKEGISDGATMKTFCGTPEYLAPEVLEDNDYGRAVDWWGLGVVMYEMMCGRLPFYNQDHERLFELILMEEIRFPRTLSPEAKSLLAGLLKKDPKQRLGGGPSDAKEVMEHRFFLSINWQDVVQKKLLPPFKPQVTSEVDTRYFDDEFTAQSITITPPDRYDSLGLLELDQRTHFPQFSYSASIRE

Sequence of Tyrosine-protein kinase Yes (Homo sapiens) (P07947 2-543 limits assumed): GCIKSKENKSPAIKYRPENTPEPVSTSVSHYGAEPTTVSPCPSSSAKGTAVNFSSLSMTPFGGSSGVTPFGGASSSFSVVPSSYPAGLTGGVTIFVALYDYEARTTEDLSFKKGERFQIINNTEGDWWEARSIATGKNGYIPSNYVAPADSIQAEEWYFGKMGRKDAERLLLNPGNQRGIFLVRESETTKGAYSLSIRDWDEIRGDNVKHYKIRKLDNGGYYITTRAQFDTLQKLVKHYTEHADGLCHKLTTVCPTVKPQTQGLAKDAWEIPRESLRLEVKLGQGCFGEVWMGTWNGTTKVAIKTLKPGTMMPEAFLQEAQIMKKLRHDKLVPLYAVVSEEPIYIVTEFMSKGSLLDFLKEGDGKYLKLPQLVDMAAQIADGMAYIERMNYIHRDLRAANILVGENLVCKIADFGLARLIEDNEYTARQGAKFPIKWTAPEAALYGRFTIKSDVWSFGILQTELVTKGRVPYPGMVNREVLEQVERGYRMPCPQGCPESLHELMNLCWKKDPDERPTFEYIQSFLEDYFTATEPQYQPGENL
Sequence of Tyrosine-protein kinase Lck (Homo sapiens) (P06239 2-509 limits assumed): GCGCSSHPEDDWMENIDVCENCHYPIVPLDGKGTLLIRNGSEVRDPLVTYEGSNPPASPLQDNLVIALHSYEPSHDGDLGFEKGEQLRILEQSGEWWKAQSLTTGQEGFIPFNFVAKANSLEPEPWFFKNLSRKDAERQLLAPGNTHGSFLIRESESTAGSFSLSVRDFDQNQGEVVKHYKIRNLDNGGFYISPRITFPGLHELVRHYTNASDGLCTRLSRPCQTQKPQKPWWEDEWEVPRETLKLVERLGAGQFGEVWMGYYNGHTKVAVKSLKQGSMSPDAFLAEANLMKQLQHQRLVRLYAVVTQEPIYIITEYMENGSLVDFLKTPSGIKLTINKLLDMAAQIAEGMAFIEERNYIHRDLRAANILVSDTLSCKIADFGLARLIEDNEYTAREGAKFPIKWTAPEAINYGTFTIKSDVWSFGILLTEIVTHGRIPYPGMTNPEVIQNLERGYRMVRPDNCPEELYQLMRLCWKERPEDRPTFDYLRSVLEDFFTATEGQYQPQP
Sequence of MAP/microtubule affinity-regulating kinase 3 (Homo sapiens) (P27448 whole entry, looked up): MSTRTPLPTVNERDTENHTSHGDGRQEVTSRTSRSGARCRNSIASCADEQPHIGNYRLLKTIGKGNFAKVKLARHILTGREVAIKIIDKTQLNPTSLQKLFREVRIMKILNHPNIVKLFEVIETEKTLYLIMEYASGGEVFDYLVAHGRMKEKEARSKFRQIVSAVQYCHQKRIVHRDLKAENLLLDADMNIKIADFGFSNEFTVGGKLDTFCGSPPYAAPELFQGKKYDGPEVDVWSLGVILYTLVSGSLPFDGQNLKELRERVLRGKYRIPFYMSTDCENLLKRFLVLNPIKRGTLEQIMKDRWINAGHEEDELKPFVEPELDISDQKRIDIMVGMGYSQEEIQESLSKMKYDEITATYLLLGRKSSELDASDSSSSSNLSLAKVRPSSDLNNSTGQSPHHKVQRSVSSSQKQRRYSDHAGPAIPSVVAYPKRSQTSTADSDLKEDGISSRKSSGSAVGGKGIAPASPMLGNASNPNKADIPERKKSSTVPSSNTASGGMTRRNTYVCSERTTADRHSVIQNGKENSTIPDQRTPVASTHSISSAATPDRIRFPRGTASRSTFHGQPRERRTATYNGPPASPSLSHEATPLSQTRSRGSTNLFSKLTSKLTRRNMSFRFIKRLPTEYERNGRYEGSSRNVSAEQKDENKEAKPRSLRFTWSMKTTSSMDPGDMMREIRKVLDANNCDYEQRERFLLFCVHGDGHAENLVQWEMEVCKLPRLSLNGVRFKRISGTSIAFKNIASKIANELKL
Sequence of Serine/threonine-protein kinase 26 (Homo sapiens) (Q9P289 2-416 limits assumed): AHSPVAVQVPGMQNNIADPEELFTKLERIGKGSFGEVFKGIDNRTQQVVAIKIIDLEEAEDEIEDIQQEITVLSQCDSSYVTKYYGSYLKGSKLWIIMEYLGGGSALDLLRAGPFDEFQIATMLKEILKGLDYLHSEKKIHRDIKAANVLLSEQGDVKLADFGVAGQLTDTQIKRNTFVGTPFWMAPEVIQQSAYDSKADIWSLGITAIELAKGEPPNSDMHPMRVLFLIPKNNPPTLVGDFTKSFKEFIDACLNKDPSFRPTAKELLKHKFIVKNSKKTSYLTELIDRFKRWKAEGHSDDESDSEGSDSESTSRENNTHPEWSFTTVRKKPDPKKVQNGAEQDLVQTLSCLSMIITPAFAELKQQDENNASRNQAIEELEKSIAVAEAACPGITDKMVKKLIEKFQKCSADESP
Sequence of Mitogen-activated protein kinase 9 (Homo sapiens) (P45984 whole entry, looked up): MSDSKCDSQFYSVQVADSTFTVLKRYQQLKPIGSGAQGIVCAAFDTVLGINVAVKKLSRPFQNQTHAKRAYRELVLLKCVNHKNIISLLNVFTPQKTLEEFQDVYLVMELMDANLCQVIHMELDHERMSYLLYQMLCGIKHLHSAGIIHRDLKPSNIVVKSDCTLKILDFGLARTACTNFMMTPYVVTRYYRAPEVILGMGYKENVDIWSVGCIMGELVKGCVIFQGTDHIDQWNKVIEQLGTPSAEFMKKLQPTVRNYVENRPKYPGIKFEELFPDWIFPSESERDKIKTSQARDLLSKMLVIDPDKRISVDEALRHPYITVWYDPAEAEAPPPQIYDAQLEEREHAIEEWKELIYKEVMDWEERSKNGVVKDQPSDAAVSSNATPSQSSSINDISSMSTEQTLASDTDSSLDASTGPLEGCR

SMILES	Activity [1] [%]	Activity [2] [%]	inhibition [3] [%]	Activity [4] [%]	inhibition [5] [%]	Activity [6] [%]	Activity [7] [%]	Activity [8] [%]	Activity [9] [%]	Activity [10] [%]
COc1ccc(/C=C/C(=O)Nc2cc(-c3[nH]c(SC)nc3-c3ccc(F)cc3)ccn2)c(OC)c1	87	112	76	50	69	88	90	–	–	–
COc1ccc(/C=C/C(=O)Nc2cc(-c3[nH]c([S+](C)[O-])nc3-c3ccc(F)cc3)ccn2)c(OC)c1 (stereo not given)	89	115	86	74	88	97	86	–	–	–
CC(C)c1noc(-c2ccc(F)cc2)c1-c1ccncc1	–	–	–	–	–	–	–	103	114	104
CC(C)c1onc(-c2ccc(F)cc2)c1-c1ccncc1	–	–	–	–	–	–	–	103	131	101
